# Published values of several laboratories.
# Protocols differ between the studies behind these lines.
# JAK1 JH2: Tyrosine-protein kinase JAK1, JH2 (JAK1, Homo sapiens, UniProt P23458)
# JAK1: Tyrosine-protein kinase JAK1 (JAK1, Homo sapiens, UniProt P23458)
# JAK1 JH1: Tyrosine-protein kinase JAK1, JH1 (JAK1, Homo sapiens, UniProt P23458)
Structure (SMILES),target,effect on,mode,method,concentration,measurement,value
Cn1cncc1[C@](O)(COc1ccc(C#N)cc1-c1ccc(OC(F)(F)F)cc1)c1ccc(C#N)cc1,JAK1 JH2,cell-free assay,,competition with immobilised ligand,1 µM,remaining binding,70%
Cn1cc(-c2cccc(N3CCc4c(sc5c4CC(C)(C)C5)C3=O)c2CO)cc(Nc2ccncn2)c1=O,JAK1,enzyme activity,inhibitor,,1 µM,inhibition,-2%
Cc1nn(C)cc1-c1nc2c(N3CCN(Cc4ccc(Cl)cc4)CC3)c(Cl)cnc2[nH]1,JAK1 JH1,binding,,competition with immobilised ligand,1 µM,remaining binding,46%
C#Cc1n[nH]c2c(-c3cn(C(C)c4ccccn4)c(=O)[nH]c3=O)cc(F)cc12 (centres unmarked),JAK1,enzyme activity,inhibitor,,1 µM,inhibition,-2.3%
O=c1[nH]c2ccccc2n1C1CCN(Cc2ccc(-c3[nH]c4cc5ncnc5cc4nc3-c3ccccc3)cc2)CC1,JAK1,cell-free assay,,,0.5 µM,remaining signal,94.6%
N#CC1(c2ccccn2)CCN(Cc2cc(C(=O)O)c(=O)n3ccccc23)CC1,JAK1 JH2,cell-free assay,,competition with immobilised ligand,1 µM,remaining binding,84%
CC(C)(C)c1cc(C=C(C#N)C#N)cc(Br)c1O,JAK1,enzyme activity,inhibitor,,0.5 µM,remaining activity,107%
Cn1cc(-c2cc(F)cc(N3CCn4c(cc5c4CCCC5)C3=O)c2CO)cc(Nc2ccc(N3CCN(C4COC4)CC3)cn2)c1=O,JAK1,enzyme activity,inhibitor,,0.1 µM,inhibition,6%
COc1ncccc1-c1cnn2ccc(N3CCN(C(=O)OC(C)C)CC3)nc12,JAK1,binding,,competition with immobilised ligand,1 µM,remaining binding,100%
COc1cc(Nc2ncc(F)c(Nc3ccc4c(n3)NC(=O)C(C)(C)O4)n2)cc(OC)c1OC,JAK1 JH1,binding,,competition with immobilised ligand,10 µM,inhibition,100%
Nc1ncc(-c2nc(N3CCOCC3)nc(N3CCOCC3)n2)c(C(F)F)n1,JAK1 JH1,binding,,competition with immobilised ligand,10 µM,remaining binding,90%
